Test results from ChEMBL document CHEMBL1158343, “Synthesis, antimicrobial and antiviral evaluation of substituted imidazole derivatives” (Eur J Med Chem, 2009).
In brackets after ≈: the same amount, converted by molar mass.

What was measured:
Human respirovirus 3 = assay: Antiviral activity against Parainfluenza-3 virus infected in african green monkey Vero cells assessed as reduction in virus-induced cytopathogenicity after 3 days; assay type: functional, organism-based; conditions: Human respirovirus 3, Vero, 72 h
[1] = Cytotoxicity against african green monkey Vero cells assessed as alteration in cell morphology; assay type: cell-based; conditions: chlorocebus sabaeus
Procedure, shortened: (§1)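 Uninfected cell cultures tested in parallel with the CPE-reduction antiviral assay; cells grown to confluency, then serial compound dilutions added and incubated at 37 °C (3 days in the parallel antiviral set-up). Read-out is microscopic examination of morphology; value is the minimum cytotoxic concentration, the lowest causing a microscopically detectable alteration of normal cell morphology.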

Coxsackievirus B4 [2] = assay: Antiviral activity against Coxsackievirus B4 infected in human HeLa cells assessed as reduction in virus-induced cytopathogenicity after 3 days; assay type: functional, organism-based; conditions: Enterovirus B, 72 h
Human alphaherpesvirus 1 [3] = assay: Antiviral activity against thymidine kinase-deficient acyclovir-resistant HSV1 KOS infected in human HEL cells assessed as reduction in virus-induced cytopathogenicity after 3 days; assay type: functional, organism-based; conditions: Human alphaherpesvirus 1, KOS, 72 h
[4] = Cytotoxicity against human HeLa cells assessed as alteration in cell morphology; assay type: cell-based; procedure, shortened: as §1
Coxsackievirus B4 [5] = assay: Antiviral activity against Coxsackievirus B4 infected in african green monkey Vero cells assessed as reduction in virus-induced cytopathogenicity after 3 days; assay type: functional, organism-based; conditions: Enterovirus B, 72 h
[6] = tested on: Vesicular stomatitis virus; assay: Antiviral activity against VSV infected in human HEL cells assessed as reduction in virus-induced cytopathogenicity after 3 days; assay type: functional, organism-based; conditions: 72 h
[7] = tested on: Respiratory syncytial virus; assay: Antiviral activity against RSV infected in human HeLa cells assessed as reduction in virus-induced cytopathogenicity after 3 days; assay type: functional, organism-based; conditions: 72 h
Human alphaherpesvirus 1 [8] = assay: Antiviral activity against HSV1 KOS infected in human HEL cells assessed as reduction in virus-induced cytopathogenicity after 3 days; assay type: functional, organism-based; conditions: Human alphaherpesvirus 1, KOS, 72 h
Bacillus subtilis = assay: Antimicrobial activity against Bacillus subtilis after 24 hrs by tube dilution method; assay type: functional
Procedure, shortened: (§2)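 Tube dilution in DMSO (stock 100 mg/ml) with serial dilutions; incubation 37 °C for 48 h for C. albicans (other organisms' times truncated in text). MIC read as lowest concentration inhibiting visible growth. Norfloxacin (bacteria) and fluconazole (fungi) as reference drugs.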

[9] = tested on: Vesicular stomatitis virus; assay: Antiviral activity against VSV infected in human HeLa cells assessed as reduction in virus-induced cytopathogenicity after 3 days; assay type: functional, organism-based; conditions: 72 h
Aspergillus niger = assay: Antimicrobial activity against Aspergillus niger after 7 days by tube dilution method; assay type: functional; conditions: 168 h; procedure, shortened: as §2
[10] = Cytotoxicity against human HEL cells assessed as alteration in cell morphology; assay type: cell-based; procedure, shortened: as §1
Punta Toro virus = assay: Antiviral activity against Punta Toro virus infected in african green monkey Vero cells assessed as reduction in virus-induced cytopathogenicity after 3 days; assay type: functional, organism-based; conditions: 72 h
Sindbis virus = assay: Antiviral activity against Sindbis virus infected in african green monkey Vero cells assessed as reduction in virus-induced cytopathogenicity after 3 days; assay type: functional, organism-based; conditions: 72 h
Candida albicans = assay: Antimicrobial activity against Candida albicans after 48 hrs by tube dilution method; assay type: functional; procedure, shortened: as §2
Human alphaherpesvirus 2 = assay: Antiviral activity against HSV2 G infected in human HEL cells assessed as reduction in virus-induced cytopathogenicity after 3 days; assay type: functional, organism-based; conditions: Human alphaherpesvirus 2, strain G, 72 h
[11] = tested on: Mammalian orthoreovirus 1; assay: Antiviral activity against Reovirus 1 infected in african green monkey Vero cells assessed as reduction in virus-induced cytopathogenicity after 3 days; assay type: functional, organism-based; conditions: Mammalian orthoreovirus 1, Vero, 72 h
Escherichia coli = assay: Antimicrobial activity against Escherichia coli after 24 hrs by tube dilution method; assay type: functional; procedure, shortened: as §2
Staphylococcus aureus = assay: Antimicrobial activity against Staphylococcus aureus after 24 hrs by tube dilution method; assay type: functional; procedure, shortened: as §2

Compound	EC50 (Human respirovirus 3)	MCC [1]	EC50 (Coxsackievirus B4 [2])	EC50 (Human alphaherpesvirus 1 [3])	MCC [4]	EC50 (Coxsackievirus B4 [5])	EC50 [6]	EC50 [7]	EC50 (Human alphaherpesvirus 1 [8])	MBC (Bacillus subtilis)	MIC (Bacillus subtilis)	EC50 [9]	MFC (Aspergillus niger)	MIC (Aspergillus niger)	MCC [10]	EC50 (Punta Toro virus)	EC50 (Sindbis virus)	MFC (Candida albicans)	MIC (Candida albicans)	EC50 (Human alphaherpesvirus 2)	other results
O=C(c1ccccc1Br)n1ccnc1-c1ccccc1[N+](=O)[O-]	> 100 µg/mL	> 100 µg/mL	> 100 µg/mL	> 100 µg/mL	> 100 µg/mL	> 100 µg/mL	> 100 µg/mL	> 100 µg/mL	> 100 µg/mL	268 µM (≈ 99.7 µg/mL)	2 µM (≈ 0.744 µg/mL)	> 100 µg/mL	67 µM (≈ 24.9 µg/mL)	4 µM (≈ 1.49 µg/mL)	> 100 µg/mL	> 100 µg/mL	> 100 µg/mL	268 µM (≈ 99.7 µg/mL)	33 µM (≈ 12.3 µg/mL)	> 100 µg/mL	EC50 [11]: > 100 µg/mL; MBC (Escherichia coli): 268 µM (≈ 99.7 µg/mL); MIC (Escherichia coli): 33 µM (≈ 12.3 µg/mL); MBC (Staphylococcus aureus): 268 µM (≈ 99.7 µg/mL); MIC (Staphylococcus aureus): 2 µM (≈ 0.744 µg/mL)
O=C(c1ccccc1Br)n1ccnc1-c1ccc(Cl)cc1	> 100 µg/mL	> 100 µg/mL	> 100 µg/mL	> 100 µg/mL	> 100 µg/mL	> 100 µg/mL	> 100 µg/mL	> 100 µg/mL	> 100 µg/mL	17 µM (≈ 6.15 µg/mL)	2 µM (≈ 0.723 µg/mL)	> 100 µg/mL	69 µM (≈ 25 µg/mL)	8 µM (≈ 2.89 µg/mL)	> 100 µg/mL	> 100 µg/mL	> 100 µg/mL	138 µM (≈ 49.9 µg/mL)	17 µM (≈ 6.15 µg/mL)	> 100 µg/mL	EC50 [11]: > 100 µg/mL; MBC (Escherichia coli): 17 µM (≈ 6.15 µg/mL); MIC (Escherichia coli): 2 µM (≈ 0.723 µg/mL); MBC (Staphylococcus aureus): 17 µM (≈ 6.15 µg/mL); MIC (Staphylococcus aureus): 2 µM (≈ 0.723 µg/mL)
O=C(c1ccccc1Br)n1ccnc1-c1ccc([N+](=O)[O-])cc1	> 100 µg/mL	> 100 µg/mL	> 100 µg/mL	> 100 µg/mL	> 100 µg/mL	> 100 µg/mL	> 100 µg/mL	> 100 µg/mL	> 100 µg/mL	33 µM (≈ 12.3 µg/mL)	4 µM (≈ 1.49 µg/mL)	> 100 µg/mL	67 µM (≈ 24.9 µg/mL)	4 µM (≈ 1.49 µg/mL)	> 100 µg/mL	> 100 µg/mL	> 100 µg/mL	134 µM (≈ 49.9 µg/mL)	16 µM (≈ 5.95 µg/mL)	> 100 µg/mL	EC50 [11]: > 100 µg/mL; MBC (Escherichia coli): 33 µM (≈ 12.3 µg/mL); MIC (Escherichia coli): 4 µM (≈ 1.49 µg/mL); MBC (Staphylococcus aureus): 16 µM (≈ 5.95 µg/mL); MIC (Staphylococcus aureus): 2 µM (≈ 0.744 µg/mL)
O=C(c1ccc([N+](=O)[O-])cc1)n1ccnc1-c1cccc(Cl)c1	> 100 µg/mL	> 100 µg/mL	> 100 µg/mL	> 100 µg/mL	> 100 µg/mL	> 100 µg/mL	> 100 µg/mL	> 100 µg/mL	> 100 µg/mL	305 µM (≈ 100 µg/mL)	38 µM (≈ 12.5 µg/mL)	> 100 µg/mL	152 µM (≈ 49.8 µg/mL)	19 µM (≈ 6.23 µg/mL)	> 100 µg/mL	> 100 µg/mL	> 100 µg/mL	304 µM (≈ 99.6 µg/mL)	38 µM (≈ 12.5 µg/mL)	> 100 µg/mL	EC50 [11]: > 100 µg/mL; MBC (Escherichia coli): 305 µM (≈ 100 µg/mL); MIC (Escherichia coli): 38 µM (≈ 12.5 µg/mL); MBC (Staphylococcus aureus): 305 µM (≈ 100 µg/mL); MIC (Staphylococcus aureus): 38 µM (≈ 12.5 µg/mL)
O=C(c1ccc([N+](=O)[O-])cc1)n1ccnc1-c1ccccc1[N+](=O)[O-]	> 100 µg/mL	> 100 µg/mL	> 100 µg/mL	> 100 µg/mL	> 100 µg/mL	> 100 µg/mL	> 100 µg/mL	> 100 µg/mL	> 100 µg/mL	295 µM (≈ 99.8 µg/mL)	36 µM (≈ 12.2 µg/mL)	> 100 µg/mL	73 µM (≈ 24.7 µg/mL)	4 µM (≈ 1.35 µg/mL)	> 100 µg/mL	> 100 µg/mL	> 100 µg/mL	295 µM (≈ 99.8 µg/mL)	36 µM (≈ 12.2 µg/mL)	> 100 µg/mL	EC50 [11]: > 100 µg/mL; MBC (Escherichia coli): 295 µM (≈ 99.8 µg/mL); MIC (Escherichia coli): 36 µM (≈ 12.2 µg/mL); MBC (Staphylococcus aureus): 295 µM (≈ 99.8 µg/mL); MIC (Staphylococcus aureus): 36 µM (≈ 12.2 µg/mL)
